This is a sample that favours compounds with a hit; in the whole collection about 3.8% have one here.
GPR7 antag = GPR7 receptor antagonists, primary screen, cell-based, fluorescence, single concentration | Neuropeptides B/W receptor type 1 (Homo sapiens), P48145 | GPR7-expressing cells, fluorescence antagonist assay | inhibition, % at 4.4 µM | 290,000 tested, 1.1% active | AID 1861, 2009; in the data active means inhibition above about 16%, passing the limit was not always enough;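 further: cells stimulated with the agonist NPW; 0% = agonist with vehicle and 100% = vehicle without agonist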
Target sequence (P48145 whole entry, looked up): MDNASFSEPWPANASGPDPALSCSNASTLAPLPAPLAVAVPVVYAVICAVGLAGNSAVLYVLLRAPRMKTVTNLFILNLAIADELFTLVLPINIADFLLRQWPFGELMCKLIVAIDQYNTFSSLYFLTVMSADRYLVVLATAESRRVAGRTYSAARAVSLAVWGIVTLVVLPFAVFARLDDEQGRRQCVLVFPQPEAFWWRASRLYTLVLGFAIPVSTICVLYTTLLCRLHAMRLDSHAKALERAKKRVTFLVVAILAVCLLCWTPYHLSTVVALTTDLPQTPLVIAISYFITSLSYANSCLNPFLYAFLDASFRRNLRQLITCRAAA
CHO parental Ca = ATP-evoked calcium signal inhibitors, parental CHO, primary screen, counter-screen for OX1R antagonist project, cell-based, fluorescence, Fluo-8 calcium dye; parental CHO-K1, ATP-induced calcium, Fluo-8 fluorescence; inhibition, % at 5.6 µM; 330,000 tested, 0.63% active;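 active means inhibition above that plate's mean sample inhibition plus 3 SD, cut at about 26% in these data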;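 further: 0% = ATP-challenged DMSO wells and 100% = DMSO wells without ATP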
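Assay system: untransfected parental CHO cell line. Also added: ATP agonist challenge. Dosing: one dose, 5.6 µM nominal. Measured by: Fluo-8 fluorescence. Read-out: % inhibition. Benchmarks: ATP wells versus no-ATP DMSO wells. Repeats: no replicates.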
OX1R antag-1 = OX1R (HCRTR1) antagonists, primary screen, fluorescence, CHO/OX1R cells, Fluo-8 calcium, orexin A; Orexin/Hypocretin receptor type 1 (Homo sapiens), O43613; Fluo-8 calcium fluorescence; inhibition, % at 5 µM; 330,000 tested, 0.43% active; AID 434989, 2010;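 active means inhibition above its plate's threshold, mean inhibition of all tested compounds on the plate plus 3 SD, cut at about 37% in these data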;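 further: 0% = orexin A challenge wells and 100% = SB-334867-A antagonist wells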
OX1R antag-2 = antagonists of human orexin 1 receptor (OX1R). Orexin/Hypocretin receptor type 1 (Homo sapiens), O43613. OX1R-expressing cells, FRET antagonist read-out. inhibition, % at 6.6 µM. 330,000 tested, 1.8% active. AID 485270, 2010; in the data active means inhibition mostly above about 38%, no sharp cut-off; inactive means mostly below about 40%;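 further: 0% = agonist challenge alone and 100% = reference antagonist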
MPTP inh = mitochondrial permeability transition pore inhibitors, primary screen, biochemical, isolated mouse mitochondria, absorbance. Ca2+ swelling absorbance, 30 min. inhibition, % at 10 µM. 360,000 tested, 1.4% active. AID 602449, 2012;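 active means inhibition of 50% or more, scaled per plate between neutral and stimulator controls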;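 further: 0% = DMSO wells given calcium and 100% = 1 mM EGTA wells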
GPR7 antag cf = GPR7 receptor antagonists, confirmation, cell-based, fluorescence, single concentration. shares compounds with GPR7 antag. GPR7-expressing cells, calcium fluorescence antagonist mode. inhibition, % at 4.4 µM. 2,400 tested, 52% active. AID 1952, 2009; in the data active means inhibition above about 24%;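 further: stimulated with the GPR7 agonist NPW; 0% = agonist plus vehicle and 100% = vehicle alone without agonist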
MCHR1 antagonist = MCHR1 antagonists in cells, counter-screen for GPR7 antagonist project, cell-based, fluorescence, human; MCHR1-expressing cells, fluorescence antagonist assay; inhibition, % at 4.4 µM; shares compounds with GPR7 antag; 2,400 tested, 62% active; in the data active means inhibition above about 22%;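 further: 0% = vehicle with agonist and 100% = vehicle without agonist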
* = called active by the depositor; . = no result shown.

SMILES	GPR7 antag	CHO parental Ca	OX1R antag-1	OX1R antag-2	MPTP inh	GPR7 antag cf	MCHR1 antagonist
CC(=O)Nc1ccc2ccccc2c1	7.4	-3.5	6.5	17.2	-0.6	.	.
COc1cc(-c2noc(C)c2-c2ccc(N(C)C)nc2)cc(OC)c1OC	60.3*	-6.0	-1.5	74.7*	-2.4	69.0*	67.2*
COC(=O)N/N=C/c1c(C)c(C(=O)c2ccc(F)cc2)n2ccccc12	5.4	-22.2	-29.4	21.2	1.3	.	.
COc1cc(C(=O)OC(C)C(=O)NC2CCCCC2C)c([N+](=O)[O-])cc1OC (configuration not stated)	.	-26.6	-8.6	30.3	0.5	.	.
Cc1c(C(=O)OCC(=O)N(C)c2ccccc2)oc2ccccc12	-6.6	-14.6	-13.1	31.9	0.3	.	.
COc1ccc(CC(=O)O/N=C(\N)c2ccccn2)cc1OC	24.1*	.	.	.	-1.2	-2.2	5.4
O=C(NCC1COc2ccccc2O1)C1CCCN(S(=O)(=O)c2cccc3nsnc23)C1 (configuration not stated)	-13.9	-21.2	-12.3	74.7	6.1	.	.
Cc1cccc(C(=O)N2CCCC(N3CCN(Cc4ccc5c(c4)OCO5)CC3)C2)n1 (configuration not stated)	27.4*	-14.7	-43.7	10.8	-0.6	-11.2	1.6
COc1ccc(N2CCN(c3oc(COc4ccccc4)nc3C#N)CC2)cc1	43.6*	7.2	-5.3	15.2	-1.7	48.6*	46.1*
CC(=O)c1cccc(NC(=O)C2=CN3CCS(=O)(=O)N=C3C=C2)c1	.	-9.7	0.4	-0.9	-1.0	.	.
COc1ccc(OCC(O)Cn2c(=N)n(CCN3CCCCC3)c3ccccc32)cc1 (configuration not stated)	28.6*	-12.5	-44.9	14.2	13.9	13.7	22.6*
CCN1C(=O)[C@H]2[C@@H](c3ccc(-c4ccc(C(C)=O)cc4)cc3)N[C@@](C)(C(=O)OC)[C@H]2C1=O	.	-14.6	-16.9	0.4	-0.1	.	.
CN1CCN(c2oc(COc3ccc(-c4ccccc4)cc3)nc2C#N)CC1	26.8*	-4.0	-4.0	1.5	1.4	13.1	40.7*
O=C1C=C(O)CC(c2ccc(Cl)c(Cl)c2)C1 (configuration not stated)	-4.3	-14.7	-6.4	26.8	-2.8	.	.
Oc1[nH]c2ccccc2c1N=NC(=S)N1CCOCC1	-21.8	9.3	-10.2	19.5	1.8	.	.
COc1ccccc1OCCNc1cc(N2CCCCC2)ccc1[N+](=O)[O-]	-2.2	20.9	-14.5	20.8	5.8	.	.
Cc1ccc(OCC(O)Cn2nc(C)cc2C)cc1 (configuration not stated)	-7.8	-6.7	-9.0	2.4	1.4	.	.
CC(NC(=O)Cc1cccc(C(F)(F)F)c1)c1ccc(F)cc1 (configuration not stated)	26.5*	-5.4	-18.9	11.3	-2.5	7.2	14.6
CCN(CC)c1ccc(S(=O)(=O)N2CCOCC2)cc1NC(=O)CNCc1ccccc1	24.2*	-9.6	-1.5	9.4	1.2	31.4*	28.7*
Cc1ccc(OCC(=O)Nc2ccc3c(c2)C(=O)NC3=O)cc1	27.9*	8.2	2.5	29.7	-0.1	40.0*	34.6*
COc1ccc(N(C)S(=O)(=O)c2cccc(C(=O)NCC3CCCCC3)c2)cc1	25.9*	.	.	.	3.9	37.6*	37.5*
COc1ccc(OC)c(NC(=O)c2cccc(N3C(=O)C4C5C=CC(C6CC56)C4C3=O)c2)c1 (configuration not stated)	24.1*	-7.0	-31.0	9.0	2.3	21.8	69.4*
CCCCn1c(=N)n(CC(O)COc2cccc(C)c2)c2ccccc21 (configuration not stated)	33.4*	-7.7	-25.8	1.5	1.2	36.7*	45.5*
COc1ccc([N+](=O)[O-])cc1NC(=O)c1ccc(Br)s1	-1.7	15.2	-4.8	11.7	2.8	.	.
O=C(NCCCN1CCOCC1)c1ccc(Cl)cc1Cl	-17.1	-5.1	-13.0	8.2	0.1	.	.
SMILES	GPR7 antag	CHO parental Ca	OX1R antag-1	OX1R antag-2	MPTP inh	GPR7 antag cf	MCHR1 antagonist
CC(C)NC(=O)N(C)C[C@@H]1Oc2cc(Br)ccc2S(=O)(=O)N([C@@H](C)CO)C[C@H]1C	.	.	.	.	-2.6	.	.
Cc1ccccc1OCc1n(CC(=O)OC2CC(C)CCC2C(C)C)c2ccccc2[n+]1C (configuration not stated)	42.1*	33.4*	45.7*	15.6	7.6	61.0*	92.1*
Cn1cc(CN2CCCC(C(=O)Nc3ccc(-c4cccc(F)c4)cc3)C2)cn1 (configuration not stated)	39.1*	-16.6	-3.0	3.3	8.8	42.0*	64.5*
CCCNC(=O)C1(C)CCN(C(=O)C2(c3ccc(Cl)cc3)CCCC2)C1 (configuration not stated)	.	.	.	.	0.3	.	.
O=C(c1ccccc1NS(=O)(=O)c1ccccc1[N+](=O)[O-])N1CCOCC1	2.8	9.9	-9.5	13.8	-1.0	.	.
COc1ccccc1N(CCC#N)C(=O)CSc1ccc2c(c1)OCCO2	36.3*	-6.3	-8.7	6.3	3.3	1.6	8.1
CCOC(=O)c1csc(-c2snnc2C)n1	-16.1	-16.5	-4.1	16.1	1.9	.	.
COc1ccc(N(C)S(=O)(=O)c2cccc(C(=O)NC3CCCC3)c2)cc1	39.0*	-1.6	-11.1	9.8	1.1	43.3*	23.6*
CCN(C(=O)COC(=O)Cn1cnc2c1c(=O)n(C)c(=O)n2C)C1CCS(=O)(=O)C1 (configuration not stated)	28.7*	-0.7	4.2	12.8	0.3	10.5	11.8
Cc1ccc2nc(NC(=O)c3ccc(Cl)s3)sc2c1	-9.0	-9.7	-6.3	13.9	1.2	.	.
CC(Nc1nc(N2CCCCC2)nc2ccccc12)c1ccccc1 (configuration not stated)	24.3*	-11.6	-25.0	3.1	42.3	30.3*	56.9*
Cc1ccccc1OCCn1c(=O)sc2ccccc21	21.0*	-12.4	-25.3	28.4	1.8	13.5	36.6*
O=C1NC(=S)S/C1=C\c1coc2ccc(O)cc2c1=O	21.0*	-11.1	0.8	37.0	12.1	17.3	16.2
COc1ccc(C(=O)N2CCCC(C(=O)N3CCN(c4ccccc4)CC3)C2)cc1 (configuration not stated)	-18.0	-24.2	-11.3	6.5	1.5	.	.
Cc1ccc(NC(=O)c2ccc(S(=O)(=O)N3CCCC3)cc2)cc1	-11.8	-19.1	-7.9	0.8	-0.4	.	.
CC(C)(C)N(NC(=O)Nc1ccc(F)cc1)C(=O)c1ccccc1	-2.0	-9.8	-2.1	8.9	-0.7	.	.
N=c1c(C(=O)NCCc2ccccc2)cc2c(=O)n3ccccc3nc2n1CCCN1CCOCC1	36.6*	-4.6	-6.9	44.8*	0.3	34.6*	16.7
O=C(NN=C1CCCC1)c1ccccc1OCCOc1ccccc1	22.1*	-21.8	-4.3	5.4	-2.9	14.9	27.4*
Cc1nn(-c2ccc(F)cc2)c(Cl)c1/C=C(\CC(=O)O)c1nc2ccccc2s1	31.4*	-9.3	-2.1	7.7	-1.7	0.2	-0.9
